According to ChEMBL document CHEMBL1153726, “Synthesis and anticancer activity of sclerophytin-inspired hydroisobenzofurans” (Bioorg Med Chem Lett, 2009):

What was measured:
Format in all cases: functional
A498 [1] = assay: Growth inhibition of human A498 cells at 100 nM after 96 hrs by MTT assay; parameters: scale not given: the % may be the effect or the level left
SK-MEL-5 = assay: Growth inhibition of human SK-MEL-5 cells at 1 nM after 96 hrs by MTT assay; parameters: scale not given: the % may be the effect or the level left
LOX IMVI = assay: Growth inhibition of human LOXIMVI cells at 10 uM after 96 hrs by MTT assay; parameters: scale not given: the % may be the effect or the level left
[2] = Growth inhibition of human Hs 578T cells at 10 nM after 96 hrs by MTT assay; parameters: scale not given: the % may be the effect or the level left
MOLT-4 = assay: Growth inhibition of human MOLT4 cells at 1 nM after 96 hrs by MTT assay; parameters: scale not given: the % may be the effect or the level left
SW-620 [3] = assay: Growth inhibition of human SW620 cells after 96 hrs by MTT assay; conditions: SW-620, 96 h
Summary of the method: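 Tested in the NCI 60-cell-line panel in five-dose format; GI50 and LC50 values reported for each cell line.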

A498 [4] = assay: Growth inhibition of human A498 cells at 10 nM after 96 hrs by MTT assay; parameters: scale not given: the % may be the effect or the level left
HL-60(TB) = assay: Growth inhibition of human HL-60(TB) cells at 1 uM after 96 hrs by MTT assay; parameters: scale not given: the % may be the effect or the level left
HT-29 [5] = assay: Growth inhibition of human HT-29 cells at 100 nM after 96 hrs by MTT assay; parameters: scale not given: the % may be the effect or the level left
NCI-H23 = assay: Growth inhibition of human NCI-H23 cells at 10 uM after 96 hrs by MTT assay; parameters: scale not given: the % may be the effect or the level left
SNB-75 = assay: Growth inhibition of human SNB75 cells at 100 nM after 96 hrs by MTT assay; parameters: scale not given: the % may be the effect or the level left
TK-10 = assay: Growth inhibition of human TK10 cells at 100 nM after 96 hrs by MTT assay; parameters: scale not given: the % may be the effect or the level left
BT-549 = assay: Growth inhibition of human BT549 cells at 10 uM after 96 hrs by MTT assay; parameters: scale not given: the % may be the effect or the level left
M14 = assay: Growth inhibition of human M14 cells at 100 nM after 96 hrs by MTT assay; parameters: scale not given: the % may be the effect or the level left
K562 = assay: Growth inhibition of human K562 cells at 100 nM after 96 hrs by MTT assay; parameters: scale not given: the % may be the effect or the level left
SK-OV-3 = assay: Growth inhibition of human SKOV3 cells at 10 uM after 96 hrs by MTT assay; parameters: scale not given: the % may be the effect or the level left
EKVX = assay: Growth inhibition of human EKVX cells at 10 nM after 96 hrs by MTT assay; parameters: scale not given: the % may be the effect or the level left
HT-29 [6] = assay: Growth inhibition of human HT-29 cells after 96 hrs by MTT assay; conditions: HT-29, 96 h
Summary of the method: (§1)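 Run in the NCI 60 human tumour cell line panel as a five-dose assay. GI50 and LC50 were reported for each cell line.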

SF-539 = assay: Growth inhibition of human SF539 cells at 10 uM after 96 hrs by MTT assay; parameters: scale not given: the % may be the effect or the level left
OVCAR-3 = assay: Growth inhibition of human OVCAR-3 cells at 1 uM after 96 hrs by MTT assay; parameters: scale not given: the % may be the effect or the level left
SW-620 [7] = assay: Growth inhibition of human SW620 cells at 1 uM after 96 hrs by MTT assay; parameters: scale not given: the % may be the effect or the level left
DU-145 = assay: Growth inhibition of human DU145 cells after 96 hrs by MTT assay; conditions: DU-145, 96 h
[8] = Growth inhibition of human Hs 578T cells at 10 uM after 96 hrs by MTT assay; parameters: scale not given: the % may be the effect or the level left
HT-29 [9] = assay: Growth inhibition of human HT-29 cells at 10 nM after 96 hrs by MTT assay; parameters: scale not given: the % may be the effect or the level left
RXF 393 = assay: Growth inhibition of human RXF393 cells at 1 uM after 96 hrs by MTT assay; parameters: scale not given: the % may be the effect or the level left
OVCAR-8 = assay: Growth inhibition of human OVCAR8 cells at 1 nM after 96 hrs by MTT assay; parameters: scale not given: the % may be the effect or the level left
MDA-MB-231 = assay: Growth inhibition of human MDA-MB-231 cells at 1 nM after 96 hrs by MTT assay; parameters: scale not given: the % may be the effect or the level left
NCI-H460 = assay: Growth inhibition of human NCI-H460 cells at 10 uM after 96 hrs by MTT assay; parameters: scale not given: the % may be the effect or the level left
MDA-MB-435 = assay: Growth inhibition of human MDA-MB-435 cells at 10 uM after 96 hrs by MTT assay; parameters: scale not given: the % may be the effect or the level left
COLO 205 [10] = assay: Growth inhibition of human COLO205 cells at 10 nM after 96 hrs by MTT assay; parameters: scale not given: the % may be the effect or the level left
HT-29 [11] = assay: Growth inhibition of human HT-29 cells at 1 uM after 96 hrs by MTT assay; parameters: scale not given: the % may be the effect or the level left
SN12C = assay: Growth inhibition of human SN12C cells at 1 uM after 96 hrs by MTT assay; parameters: scale not given: the % may be the effect or the level left
SR = assay: Growth inhibition of human SR cells at 100 nM after 96 hrs by MTT assay; parameters: scale not given: the % may be the effect or the level left
CAKI-1 = assay: Growth inhibition of human Caki1 cells at 1 nM after 96 hrs by MTT assay; parameters: scale not given: the % may be the effect or the level left
HOP-62 = assay: Growth inhibition of human HOP62 cells at 100 nM after 96 hrs by MTT assay; parameters: scale not given: the % may be the effect or the level left
HCC 2998 = assay: Growth inhibition of human HCC2998 cells after 96 hrs by MTT assay; conditions: HCC 2998, 96 h; summary of the method: as §1
NCI-H522 [12] = assay: Growth inhibition of human NCI-H522 cells at 100 nM after 96 hrs by MTT assay; parameters: scale not given: the % may be the effect or the level left
NCI-H522 [13] = assay: Growth inhibition of human NCI-H522 cells at 10 nM after 96 hrs by MTT assay; parameters: scale not given: the % may be the effect or the level left
HCT-116 = assay: Growth inhibition of human HCT116 cells at 1 nM after 96 hrs by MTT assay; parameters: scale not given: the % may be the effect or the level left
SF-268 = assay: Growth inhibition of human SF268 cells at 1 nM after 96 hrs by MTT assay; parameters: scale not given: the % may be the effect or the level left
HOP-92 = assay: Growth inhibition of human HOP92 cells at 10 uM after 96 hrs by MTT assay; parameters: scale not given: the % may be the effect or the level left
COLO 205 [14] = assay: Growth inhibition of human COLO205 cells at 1 nM after 96 hrs by MTT assay; parameters: scale not given: the % may be the effect or the level left
786-0 = assay: Growth inhibition of human 786-0 cells at 1 nM after 96 hrs by MTT assay; parameters: scale not given: the % may be the effect or the level left
Malme-3M = assay: Growth inhibition of human MALME-3M cells after 96 hrs by MTT assay; summary of the method: as §1
[15] = read-out: LC50 (the source's name)
[16] = read-out: Log10GI50 (converted)
[17] = read-out: Log10LC50 (converted)

C=C(C)[C@H]1CC=C(C)C2=CO[C@@H](c3ccccc3F)[C@@H]21
Activity (A498 [1]): 88% | Activity (SK-MEL-5): 91% | Activity (LOX IMVI): 89.75% | Activity [2]: 83% | Activity (MOLT-4): 106% | GI50 (SW-620 [3]; read-out: GI50): 4.49 µM | CC50 (SW-620 [3]; [15]): 43.4 µM | GI50 (SW-620 [3]; [16]): 4.47 µM | CC50 (SW-620 [3]; [17]): 43.7 µM | TGI (SW-620 [3]; read-out: Log10TGI (converted)): 15.8 µM | TGI (SW-620 [3]; read-out: TGI): 15.9 µM | Activity (A498 [4]): 91% | Activity (HL-60(TB)): -40% | Activity (HT-29 [5]): 82% | Activity (NCI-H23): 95.4% | Activity (SNB-75): 84% | Activity (TK-10): 92% | Activity (BT-549): 112.93% | Activity (M14): 80% | Activity (K562): 68% | Activity (SK-OV-3): 93.49% | Activity (EKVX): 93% | GI50 (HT-29 [6]; read-out: GI50): 3.41 µM | LC50 (50% lethal concentration) (HT-29 [6]; read-out: LC50): 43.2 µM | GI50 (HT-29 [6]; [16]): 3.39 µM | LC50 (50% lethal concentration) (HT-29 [6]; [17]): 43.7 µM | TGI (HT-29 [6]; read-out: Log10TGI (converted)): 15.5 µM | TGI (HT-29 [6]; read-out: TGI): 15.6 µM | Activity (SF-539): 92.75% | Activity (OVCAR-3): 12% | Activity (SW-620 [7]): 23% | GI50 (DU-145; read-out: GI50): 5.53 µM | CC50 (DU-145; [15]): 94.5 µM | GI50 (DU-145; [16]): 5.5 µM | CC50 (DU-145; [17]): 95.5 µM | TGI (DU-145; read-out: Log10TGI (converted)): 26.3 µM | TGI (DU-145; read-out: TGI): 26.1 µM | Activity [8]: 95.86% | Activity (HT-29 [9]): 92% | Activity (RXF 393): 44% | Activity (OVCAR-8): 99% | Activity (MDA-MB-231): 101% | Activity (NCI-H460): 92.68% | Activity (MDA-MB-435): 109.16% | Activity (COLO 205 [10]): 84% | Activity (HT-29 [11]): 22% | Activity (SN12C): 44% | Activity (SR): 47% | Activity (CAKI-1): 96% | Activity (HOP-62): 98% | GI50 (HCC 2998; read-out: GI50): 6.4 µM | CC50 (HCC 2998; [15]): 45.3 µM | GI50 (HCC 2998; [16]): 6.46 µM | CC50 (HCC 2998; [17]): 45.7 µM | TGI (HCC 2998; read-out: Log10TGI (converted)): 19.5 µM | TGI (HCC 2998; read-out: TGI): 19.3 µM | Activity (NCI-H522 [12]): 71% | Activity (NCI-H522 [13]): 77% | Activity (HCT-116): 102% | Activity (SF-268): 91% | Activity (HOP-92): 66.62% | Activity (COLO 205 [14]): 101% | Activity (786-0): 99% | GI50 (Malme-3M; read-out: GI50): 2.78 µM | CC50 (Malme-3M; [15]): 43.8 µM | GI50 (Malme-3M; [16]): 2.75 µM | CC50 (Malme-3M; [17]): 43.7 µM | TGI (Malme-3M; read-out: Log10TGI (converted)): 15.1 µM | TGI (Malme-3M; read-out: TGI): 15.1 µM
